Results published in ChEMBL document CHEMBL3044969, “Syntheses and biological activities of dihydro-5,6-dehydrokawain derivatives” (1996).
Activity calls are given as the source filed them. The rule behind the calls is not given here.

What was measured:
Pythium [1] = assay: Antifungal activity against Pythium sp. assessed as growth inhibition at 100 ppm by agar dilution method relative to control; assay type: functional; conditions: read-out: GI
How it was run: (§1)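 Pythium sp. and Corticium rolfsii were each grown on potato dextrose agar (1.5% agar) for 5 days at 27°C before testing. Growth inhibition was measured by agar dilution, following a previously reported method.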

Athelia rolfsii [2] = assay: Antifungal activity against Athelia rolfsii assessed as growth inhibition at 1000 ppm by agar dilution method relative to control; assay type: functional; conditions: Agroathelia rolfsii; read-out: GI; how it was run: as §1
Coptotermes formosanus [3] = assay: Insecticidal activity against Coptotermes formosanus assessed as increase in mortality at 0.1 to 1 mg/filter paper measured for 14 days; assay type: functional, organism-based
How it was run: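 Termite mortality was counted in three replicates and the replicates were combined into a mean. Mortality is given as a percentage relative to an untreated control group of termites.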

Athelia rolfsii [4] = assay: Antifungal activity against Athelia rolfsii assessed as growth inhibition at 100 ppm by agar dilution method relative to control; assay type: functional; conditions: Agroathelia rolfsii; read-out: GI; how it was run: as §1
Pythium [5] = assay: Antifungal activity against Pythium sp. assessed as growth inhibition at 1000 ppm by agar dilution method relative to control; assay type: functional; conditions: read-out: GI; how it was run: as §1
Coptotermes formosanus [6] = assay: Insecticidal activity against Coptotermes formosanus assessed as increase in mortality at 1 mg/filter paper measured for 14 days relative to control; assay type: functional
How it was run: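 The termite assay was run in three replicates, which were combined into a mean. Mortality is given as a percentage relative to the untreated control termite group.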

Row | SMILES | inhibition of growth at 100 ppm (Pythium [1]) | inhibition of growth at 1000 ppm (Athelia rolfsii [2]) | Activity (Coptotermes formosanus [3]) | inhibition of growth at 100 ppm (Athelia rolfsii [4]) | inhibition of growth at 1000 ppm (Pythium [5]) | mortality (Coptotermes formosanus [6])
1 | COc1cc(CCc2ccccc2)oc(=O)c1 [DIHYDRO-5,6-DEHYDROKAWAIN] | 72% | 96% | inactive | 64% | 94% | –
2 | CCOP(=S)(OCC)Oc1cc(CCc2ccccc2)oc(=O)c1 | 18% | 66% | – | 57% | 44% | 50%
3 | COP(=S)(OC)Oc1cc(CCc2ccccc2)oc(=O)c1 | 50% | 98% | – | 91% | 88% | 93%
4 | O=c1cc(O)cc(CCc2ccccc2)o1 | 22% | 100% | inactive | 44% | 100% | –
5 | COc1cc(/C=C/c2ccccc2)oc(=O)c1 [DESMETHOXYYANGONIN] | 42% | 54% | – | 0% | 86% | –
